The values that follow come from ChEMBL document CHEMBL1122900, “Effects of alkyl and aryl substitution on the myocardial specificity of radioiodinated phosphonium, arsonium, and ammonium cations” (J Med Chem, 1985).

Data set [1] has as its system Rattus norvegicus. Description: Evaluated for the distribution of radioactivity in tissues of female Fischer rats thyroid after 60 minutes intravenous administration; dose/g, range 35-53. It counts as ADME, organism-based, Thyroid gland. The conditions noted are these: in vivo, 1 h. The gist of the method:
(§1)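 Female Fischer 344 rats (10-12 weeks, 170-200 g), fed ad libitum, got a single iv tail-vein injection under ether anaesthesia of the 125I-labelled cation (2.85-8.38 μCi). The tracer was dissolved in Me2SO, diluted with saline to 1% Me2SO and filtered. At the set times rats were killed by cervical fracture and blood taken by cardiac puncture. Organs were rinsed, blotted, weighed and gamma-counted against injectate standards. Results are %dose/g, mean and range, n=5. Thyroid weight was taken as 7.5 mg/100 g body weight.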

Data set [2] concerns Rattus norvegicus. Description: Evaluated for the distribution of radioactivity in tissues of female Fischer rats lungs after 60 minutes intravenous administration; dose/g, range 0.81-1.13. The class given is ADME, organism-based, Lung. The settings on record: in vivo, 1 h. Put shortly:
as §1

In data set [3] the test system is Rattus norvegicus. The data set can be described thus: Evaluated for the distribution of radioactivity in tissues of female Fischer rats thyroid after 5 minutes intravenous administration; dose/g, range 13-18. The class given is ADME, organism-based, Thyroid gland. The settings on record: in vivo. The gist of the method:
as §1

The test system of data set [4] is Rattus norvegicus. Description: Evaluated for the distribution of radioactivity in tissues of female Fischer rats lungs after 30 minutes intravenous administration; dose/g, range 0.83-1.21. The conditions noted are these: in vivo, 0.5 h. The class given is ADME, organism-based, Lung. The gist of the method:
as §1

In data set [5] the test system is Rattus norvegicus. Description: Evaluated for the distribution of radioactivity in tissues of female Fischer rats kidneys after 30 minutes intravenous administration; dose/g, range 7.21-7.95. The class given is ADME, organism-based, Kidney. The conditions noted are these: in vivo, 0.5 h.
Data set [6] deals with Rattus norvegicus. The data set can be described thus: Evaluated for the distribution of radioactivity in tissues of female Fischer rats liver after 5 minutes intravenous administration; dose/g, range 3.12-4.56. It counts as ADME, organism-based. The conditions noted are these: in vivo. Put shortly: as §1
Data set [7] deals with Rattus norvegicus. The data set can be described thus: Evaluated for the distribution of radioactivity in tissues of female Fischer rats kidneys after 5 minutes intravenous administration; dose/g, range 14.4-20.1. The settings on record: in vivo. It counts as ADME, organism-based, Kidney.
In data set [8] the test system is Rattus norvegicus. Description: Evaluated for the distribution of radioactivity in tissues of female Fischer rats liver after 60 minutes intravenous administration; dose/g, range 0.73-1.19. The class given is ADME, organism-based. The conditions noted are these: in vivo, 1 h. The gist of the method:
as §1

The subject of data set [9] is Rattus norvegicus. The data set can be described thus: Evaluated for the distribution of radioactivity in tissues of female Fischer rats lungs after 5 minutes intravenous administration; dose/g, range 0.96-1.35. It counts as ADME, organism-based, Lung. The settings on record: in vivo. Put shortly:
as §1

Data set [10] concerns Rattus norvegicus. The data set can be described thus: Evaluated for the distribution of radioactivity in tissues of female Fischer rats blood after 60 minutes intravenous administration; dose/g, range 0.13-0.15. The class given is ADME, organism-based. The conditions noted are these: in vivo, 1 h.
The subject of data set [11] is Rattus norvegicus. Description: Evaluated for the distribution of radioactivity in tissues of female Fischer rats blood after 30 minutes intravenous administration; dose/g, range 0.19-0.24. The class given is ADME, organism-based. The settings on record: in vivo, 0.5 h.
The subject of data set [12] is Rattus norvegicus. The data set can be described thus: Evaluated for the distribution of radioactivity in tissues of female Fischer rats thyroid after 30 minutes intravenous administration; dose/g, range 19-24. The class given is ADME, organism-based, Thyroid gland. The settings on record: in vivo, 0.5 h. Put shortly:
as §1

In data set [13] the test system is Rattus norvegicus. Description: Evaluated for the distribution of radioactivity in tissues of female Fischer rats heart after 60 minutes intravenous administration; dose/g, range 1.93-3.58. The class given is ADME, organism-based. The settings on record: in vivo, 1 h.
For data set [14], the system named is Rattus norvegicus. Description: Evaluated for the distribution of radioactivity in tissues of female Fischer rats heart after 30 minutes intravenous administration; dose/g, range 1.39-2.43. The conditions noted are these: in vivo, 0.5 h. It counts as ADME, organism-based.
Data set [15] has as its system Rattus norvegicus. The data set can be described thus: Evaluated for the distribution of radioactivity in tissues of female Fischer rats kidneys after 60 minutes intravenous administration; dose/g, range 4.62-5.60. The class given is ADME, organism-based, Kidney. The settings on record: in vivo, 1 h.
For data set [16], the system named is Rattus norvegicus. Description: Evaluated for the distribution of radioactivity in tissues of female Fischer rats liver after 30 minutes intravenous administration; dose/g, range 1.51-2.23. It counts as ADME, organism-based. The settings on record: in vivo, 0.5 h.
In data set [17] the test system is Rattus norvegicus. Description: Evaluated for the distribution of radioactivity in tissues of female Fischer rats heart after 5 minutes intravenous administration.; dose/g, range 2.20-2.97. The class given is ADME, organism-based. The conditions noted are these: in vivo.
In data set [18] the test system is Rattus norvegicus. Description: Evaluated for the distribution of radioactivity in tissues of female Fischer rats blood after 5 minutes intravenous administration; dose/g, range 0.40-0.45. The conditions noted are these: in vivo. It counts as ADME, organism-based.
For data set [19], the system named is Rattus norvegicus. Description: Evaluated for the distribution of radioactivity in tissues of female Fischer rats lungs after 30 minutes intravenous administration.; dose/g, range 0.34-0.47. The class given is ADME, organism-based, Lung. The settings on record: in vivo, 0.5 h. The gist of the method:
as §1

Data set [20] deals with Rattus norvegicus. The data set can be described thus: Evaluated for the distribution of radioactivity in tissues of female Fischer rats thyroid after 60 minutes intravenous administration; dose/g, range 5-12. It counts as ADME, organism-based, Thyroid gland. The conditions noted are these: in vivo, 1 h. The gist of the method: as §1
Data set [21] relates to Rattus norvegicus. Description: Evaluated for the distribution of radioactivity in tissues of female Fischer rats heart after 60 minutes intravenous administration; dose/g, range 1.05-1.57. It counts as ADME, organism-based. The settings on record: in vivo, 1 h.
The test system of data set [22] is Rattus norvegicus. The data set can be described thus: Evaluated for the distribution of radioactivity in tissues of female Fischer rats blood after 5 minutes intravenous administration; dose/g, range 0.10-0.14. The class given is ADME, organism-based. The settings on record: in vivo.
For data set [23], the system named is Rattus norvegicus. Description: Evaluated for the distribution of radioactivity in tissues of female Fischer rats liver after 5 minutes intravenous administration; dose/g, range 4.12-6.30. The class given is ADME, organism-based. The conditions noted are these: in vivo. Put shortly:
as §1

Data set [24] deals with Rattus norvegicus. The data set can be described thus: Evaluated for the distribution of radioactivity in tissues of female Fischer rats liver after 60 minutes intravenous administration; dose/g, range 1.08-2.31. The class given is ADME, organism-based. The settings on record: in vivo, 1 h. The gist of the method: as §1
Data set [25] concerns Rattus norvegicus. The data set can be described thus: Evaluated for the distribution of radioactivity in tissues of female Fischer rats thyroid after 30 minutes intravenous administration; dose/g, range 4-7. The conditions noted are these: in vivo, 0.5 h. It counts as ADME, organism-based, Thyroid gland. The gist of the method: as §1
Data set [26] deals with Rattus norvegicus. The data set can be described thus: Evaluated for the distribution of radioactivity in tissues of female Fischer rats blood after 60 minutes intravenous administration; dose/g, range 0.08-0.09. The class given is ADME, organism-based. The settings on record: in vivo, 1 h.
Data set [27] relates to Rattus norvegicus. The data set can be described thus: Evaluated for the distribution of radioactivity in tissues of female Fischer rats kidneys after 5 minutes intravenous administration; dose/g, range 4.78-9.72. The class given is ADME, organism-based, Kidney. The conditions noted are these: in vivo.
Data set [28] deals with Rattus norvegicus. The data set can be described thus: Evaluated for the distribution of radioactivity in tissues of female Fischer rats blood after 30 minutes intravenous administration; dose/g, range 0.07-0.09. It counts as ADME, organism-based. The conditions noted are these: in vivo, 0.5 h.
Data set [29] has as its system Rattus norvegicus. Description: Evaluated for the distribution of radioactivity in tissues of female Fischer rats lungs after 5 minutes intravenous administration; dose/g, range 0.51-0.66. It counts as ADME, organism-based, Lung. The conditions noted are these: in vivo. The gist of the method:
as §1

For data set [30], the system named is Rattus norvegicus. Description: Evaluated for the distribution of radioactivity in tissues of female Fischer rats heart after 30 minutes intravenous administration; dose/g, range 0.95-1.44. The class given is ADME, organism-based. The conditions noted are these: in vivo, 0.5 h.
Data set [31] has as its system Rattus norvegicus. The data set can be described thus: Evaluated for the distribution of radioactivity in tissues of female Fischer rats thyroid after 5 minutes intravenous administration; dose/g, range 5-8. The class given is ADME, organism-based, Thyroid gland. The conditions noted are these: in vivo. The gist of the method: as §1
Data set [32] has as its system Rattus norvegicus. Description: Evaluated for the distribution of radioactivity in tissues of female Fischer rats heart after 5 minutes intravenous administration; dose/g, range 0.90-1.46. It counts as ADME, organism-based. The conditions noted are these: in vivo.
In data set [33] the test system is Rattus norvegicus. The data set can be described thus: Evaluated for the distribution of radioactivity in tissues of female Fischer rats kidneys after 60 minutes intravenous administration; dose/g, range 0.17-0.25. The class given is ADME, organism-based, Kidney. The settings on record: in vivo, 1 h.
Data set [34] has as its system Rattus norvegicus. The data set can be described thus: Evaluated for the distribution of radioactivity in tissues of female Fischer rats kidneys after 30 minutes intravenous administration; dose/g, range 0.24-0.31. It counts as ADME, organism-based, Kidney. The conditions noted are these: in vivo, 0.5 h.
Data set [35] relates to Rattus norvegicus. Description: Evaluated for the distribution of radioactivity in tissues of female Fischer rats liver after 30 minutes intravenous administration; dose/g, range 2.30-3.12. The conditions noted are these: in vivo, 0.5 h. It counts as ADME, organism-based.
Data set [36] relates to Rattus norvegicus. Description: Evaluated for the distribution of radioactivity in tissues of female Fischer rats lungs after 60 minutes intravenous administration; dose/g, range 0.28-0.33. The settings on record: in vivo, 1 h. It counts as ADME, organism-based, Lung. The gist of the method: as §1

Each structure is given as a SMILES string.

As for `CCCCCCCC[P+](C)(C)CCC/C=C/I.[I-]`, the Distribution in the data set on Rattus norvegicus [1] amounted to 41%; with Rattus norvegicus [2], 0.95%; in the data set on Rattus norvegicus [3], 16%; in the data set with Rattus norvegicus [4], 1.05%; with Rattus norvegicus [5] it was 7.51%; in the data set with Rattus norvegicus [6] it was 3.72%. Moreover, the Distribution with Rattus norvegicus [7] is listed as 17.54%; in the data set on Rattus norvegicus [8], 0.93%; with Rattus norvegicus [9], 1.18%; in the data set with Rattus norvegicus [10] it was 0.14%; in the data set on Rattus norvegicus [11] it was 0.22%; in the data set on Rattus norvegicus [12], 21%. Besides, the Distribution in the data set on Rattus norvegicus [13] is 2.73%; in the data set with Rattus norvegicus [14], 1.95%; in the data set with Rattus norvegicus [15] it was 5.15%; in the data set on Rattus norvegicus [16] it was 1.84%; with Rattus norvegicus [17] it was 2.51%; with Rattus norvegicus [18], 0.42%.
In the case of `CC[N+](CC)(CC)CCC/C=C/I.[I-]`, the Distribution in the data set on Rattus norvegicus [19] worked out at 0.39%; in the data set with Rattus norvegicus [20] it was 9%; in the data set with Rattus norvegicus [21], 1.21%; in the data set with Rattus norvegicus [22], 0.12%; in the data set with Rattus norvegicus [23] it was 5.16%; with Rattus norvegicus [24], 1.55%. Besides, the Distribution in the data set on Rattus norvegicus [25] is listed as 5%; in the data set on Rattus norvegicus [26] it was 0.09%; in the data set with Rattus norvegicus [27], 7.46%; in the data set on Rattus norvegicus [28], 0.08%; in the data set with Rattus norvegicus [29], 0.57%; in the data set on Rattus norvegicus [30], 1.11%. Besides, the Distribution in the data set with Rattus norvegicus [31] amounted to 6%; in the data set on Rattus norvegicus [32] it was 1.12%; with Rattus norvegicus [33] it was 0.21%; with Rattus norvegicus [34], 0.27%; in the data set on Rattus norvegicus [35], 2.76%; with Rattus norvegicus [36], 0.29%.
